From ChEMBL document CHEMBL2203197, “Design and synthesis of 2-aminothiazole based antimicrobials targeting MRSA” (2012)
In brackets after ≈: the same amount, converted by molar mass.

Columns and labels:
Type in all cases: functional
Staphylococcus aureus [1] = experiment: Antibacterial activity against methicillin-resistant Staphylococcus aureus RN8175 after 24 hrs by CLSI broth microdilution method; conditions: RN8175, 24 h
Summary of the method: (§1)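 Broth microdilution per CLSI in cation-adjusted Mueller–Hinton broth. Plates were incubated 24 h at 37 °C. MIC was taken as the lowest concentration that inhibited growth, judged by turbidity.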

Staphylococcus aureus [2] = experiment: Antibacterial activity against methicillin-resistant Staphylococcus aureus USA-300 after 24 hrs by CLSI broth microdilution method; conditions: USA-300, 24 h; summary of the method: as §1
Escherichia coli = experiment: Antibacterial activity against Escherichia coli C600 N/puc19 after 24 hrs by CLSI broth microdilution method; conditions: C600 N/puc19, 24 h
Summary of the method: (§2)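 Broth microdilution per CLSI in cation-adjusted Mueller–Hinton broth. MIC was taken as the lowest concentration inhibiting visible growth (turbidity).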

Staphylococcus aureus [3] = experiment: Antibacterial activity against methicillin-resistant Staphylococcus aureus UAMS-1 after 24 hrs by CLSI broth microdilution method; conditions: UAMS-1, 24 h; summary of the method: as §1
Acinetobacter baumannii = experiment: Antibacterial activity against Acinetobacter baumannii UNMC 8872 after 24 hrs by CLSI broth microdilution method; conditions: UNMC 8872, 24 h; summary of the method: as §2

Compound	MIC (Staphylococcus aureus [1]) [µg/mL]	MIC (Staphylococcus aureus [2]) [µg/mL]	MIC (Escherichia coli) [µg/mL]	MIC (Staphylococcus aureus [3]) [µg/mL]	MIC (Acinetobacter baumannii) [µg/mL]
COC(=O)c1ccc(-c2csc(N)n2)cc1	128 (≈ 546 µM)	> 256	> 256		
CO/N=C(\C(=O)N[C@@H]1C(=O)N2C(C(=O)O)=C(CSc3nc(=O)c(O)nn3C)CS[C@H]12)c1csc(N)n1 [CEFTRIAXONE]	16 (≈ 28.9 µM)	128 (≈ 231 µM)	2 (≈ 3.61 µM)	8 (≈ 14.4 µM)	8 (≈ 14.4 µM)
Fc1cccc(Nc2nc(-c3ccc(N4CCOCC4)cc3)cs2)c1	> 256	> 256	> 256	256 (≈ 720 µM)	
COC(=O)c1ccccc1-c1cccc(-c2csc(N)n2)c1	> 256	> 256	> 256	> 256	
COC(=O)c1cccc(-c2csc(N)n2)c1	> 256	> 256	> 256		
CCOC(=O)c1cccc(-c2ccc3sc(N)nc3c2)c1	> 256	> 256	> 256	> 256	
CCOC(=O)c1cccc(-c2cccc(-c3csc(N)n3)c2)c1	> 256	> 256	> 256		> 256
Nc1nc(-c2ccc(N3CCOCC3)cc2)cs1	256 (≈ 980 µM)	> 256	> 256	128 (≈ 490 µM)	
Fc1cccc(Nc2nc(-c3ccc(N4CCCC4)cc3)cs2)c1	> 256	> 256	> 256	2 (≈ 5.89 µM)	
O=S(=O)(Nc1nc(C23CC4CC(CC(C4)C2)C3)cs1)c1cccc(C(F)(F)F)c1	> 256	> 256	> 256	128 (≈ 289 µM)	
Nc1nc(-c2cccc(-c3ccc(C(=O)O)cc3)c2)cs1	> 256	> 256	> 256		> 256
Fc1cccc(Nc2nc(-c3cccc(Br)c3)cs2)c1	4 (≈ 11.5 µM)	4 (≈ 11.5 µM)	> 256	2 (≈ 5.73 µM)	
Nc1nc2cc(-c3cccc(OC(F)(F)F)c3)ccc2s1	8 (≈ 25.8 µM)	8 (≈ 25.8 µM)	> 256		
Nc1nc(-c2ccc(OC(F)(F)F)cc2)cs1	64 (≈ 246 µM)	64 (≈ 246 µM)	> 256		
CCOC(=O)c1cccc(-c2ccccc2-c2csc(N)n2)c1	32 (≈ 98.6 µM)	256 (≈ 789 µM)	> 256		> 256
CCOC(=O)COc1ccc(-c2cccc(-c3csc(N)n3)c2)cc1	256 (≈ 722 µM)	> 256	> 256		

Compound	MIC (Staphylococcus aureus [1]) [µg/mL]	MIC (Staphylococcus aureus [2]) [µg/mL]	MIC (Escherichia coli) [µg/mL]	MIC (Staphylococcus aureus [3]) [µg/mL]	MIC (Acinetobacter baumannii) [µg/mL]
O=S(=O)(Nc1nc(-c2ccccc2Br)cs1)c1ccccc1	32 (≈ 81 µM)	128 (≈ 324 µM)	> 256		
O=S(=O)(Nc1nc(-c2ccc(Br)cc2)cs1)c1ccccc1	16 (≈ 40.5 µM)	64 (≈ 162 µM)	> 256		> 256
Nc1nc(-c2ccc(N3CCCC3)cc2)cs1	> 256	> 256	> 256	256 (≈ 1040 µM)	
CCOC(=O)COc1cccc(-c2cccc(-c3csc(N)n3)c2)c1	> 256	> 256	> 256		
Nc1nc(-c2cc3ccccc3o2)cs1	> 256	> 256	> 256	256 (≈ 1180 µM)	
Nc1nc2ccc(-c3cccc(OC(F)(F)F)c3)cc2s1	8 (≈ 25.8 µM)	16 (≈ 51.6 µM)	> 256		
CCOC(=O)CCc1ccc(-c2cccc(-c3csc(N)n3)c2)cc1	256 (≈ 726 µM)	> 256	> 256		
Nc1nc(-c2cccc(-c3cccc(OC(F)(F)F)c3)c2)cs1	4 (≈ 11.9 µM)	8 (≈ 23.8 µM)	> 256		
O=S(=O)(Nc1nc(-c2ccccc2F)cs1)c1ccccc1	32 (≈ 95.7 µM)	128 (≈ 383 µM)	> 256		
Nc1nc(-c2ccccc2-c2cccc(OC(F)(F)F)c2)cs1	16 (≈ 47.6 µM)	16 (≈ 47.6 µM)	> 256		
CC(=O)OCC1=C(C(=O)O)N2C(=O)[C@@H](NC(=O)c3cccc(-c4csc(N)n4)c3)C2SC1 (stereo not given in full)	16 (≈ 33.7 µM)	256 (≈ 539 µM)	> 256	256 (≈ 539 µM)	
O=S(=O)(Nc1nc2c(s1)CCCC2)c1cccc(C(F)(F)F)c1	> 256	> 256	> 256	> 256	
COc1ccc(-c2csc(N)n2)cc1	> 256	> 256	> 256		
Nc1nc(-c2cccc(-c3cccc(C(=O)O)c3)c2)cs1	> 256	> 256	> 256		> 256
Nc1nc(-c2ccc(-c3cccc(OC(F)(F)F)c3)cc2)cs1	2 (≈ 5.95 µM)	> 256	> 256		
Nc1nc(-c2ccc3ccccc3c2)cs1	> 256	> 256	> 256	256 (≈ 1130 µM)	
